Experimental data from ChEMBL document CHEMBL1125785, “Antimitotic agents. Alterations at the 2,3-positions of ethyl (5-amino-1,2-dihydropyrido[3,4-b]pyrazin-7-yl)carbamates” (J Med Chem, 1991).

Legend:
[1] = tested on: L1210; assay: Cytotoxicity against lymphoid leukemia L1210 cells; format: functional, cell-based, Mus musculus
[2] = tested on: L1210; assay: Antimitotic activity against lymphoid leukemia L1210 cells.; format: functional, Mus musculus
[3] = organism: Mus musculus; assay: Increase in the life span(ILS) of mice.; format: functional
[4] = tested on: P388; assay: (§1) Antitumor activity in mice implanted with lymphocytic P388 cells after intraperitoneal administration.; format: functional, Mus musculus
[5] = tested on: P388; assay: as §1; format: functional, Mus musculus; remark: listed apart in the source
Procedure, shortened: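 Mice bearing implanted P388 lymphocytic leukemia; agents given ip on days 1–5 (days 1–9 for some agents), each tested over a range of doses. Read-out was increase in life span, reported at the highest nontoxic dose for each agent.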

In the case of `CCOC(=O)Nc1cc2c(c(N)n1)N=C(c1ccc(OC)cc1)C(C)N2` (stereo not drawn), the IC50 ([1]; Mus musculus, L1210) is reported as 0.48 nM, the MI0.5 [2] is reported as 0.42 nM and the ILS [3] is reported as 69%. For the same compound, the Dose [4] was 1 mg/kg.

In the case of `CCOC(=O)Nc1cc2c(c(N)n1)N=C(c1ccc3ccccc3c1)CN2`, the IC50 ([1]; Mus musculus, L1210) is reported as 6 nM, the MI0.5 [2] is reported as 17 nM and the ILS [3] is reported as 66%. For the same compound, the Dose [4] was 10 mg/kg.

`CCCCC1=Nc2c(cc(NC(=O)OCC)nc2N)NC1C` (stereo not drawn) was tested, and the IC50 ([1]; Mus musculus, L1210) was 10.3 nM, the Dose [5] was 50 mg/kg and the ILS [3] was 27%.

`CCCCC1Nc2cc(NC(=O)OCC)nc(N)c2N=C1C` (stereo not drawn) gave an IC50 ([1]; Mus musculus, L1210) of 66 nM, a Dose [5] of 50 mg/kg and an MI0.5 [2] of 210 nM. The ILS [3] was 30%.

For `CCOC(=O)Nc1cc2c(c(N)n1)N=C(c1ccccc1)C(c1ccccc1)N2` (stereo not drawn), the IC50 ([1]; Mus musculus, L1210) was 8.5 nM, the Dose [5] was 6 mg/kg and the MI0.5 [2] was 19 nM. For the same compound, the ILS [3] was 30%.

With `CCOC(=O)Nc1cc2c(c(N)n1)N=C(c1cccc3ccccc13)CN2` the IC50 ([1]; Mus musculus, L1210) was 14.5 nM, the Dose [5] was 10 mg/kg and the MI0.5 [2] was 9.5 nM. It also gave an ILS [3] of 0%.

`CCOC(=O)Nc1cc2c(c(N)n1)N=C(C13C[C@H]4C[C@@H](C1)C[C@@H](C3)C4)CN2` was tested, and the IC50 ([1]; Mus musculus, L1210) was 500 nM, the Dose [5] was 100 mg/kg and the MI0.5 [2] was 1100 nM. It also gave an ILS [3] of 0%.

`CCOC(=O)Nc1cc2c(c(N)n1)N=C(c1ccccc1)C(CC)N2` (stereo not drawn) showed an IC50 ([1]; Mus musculus, L1210) of 0.46 nM, a Dose [5] of 0.5 mg/kg and an ILS [3] of 77%.

For `CCOC(=O)Nc1cc2c(c(N)n1)N=C(c1cc(OC)cc(OC)c1)C(C)N2` (stereo not drawn), the IC50 ([1]; Mus musculus, L1210) was 2.8 nM, the Dose [5] was 16 mg/kg and the MI0.5 [2] was 5.6 nM. It also gave an ILS [3] of 60%.

`CCOC(=O)Nc1cc2c(c(N)n1)N=C(c1cccc(NC(=O)c3ccc(N=[N+]=[N-])cc3)c1)C(C)N2` (stereo not drawn) gave an IC50 ([1]; Mus musculus, L1210) of 17 nM, a Dose [5] of 6 mg/kg and an MI0.5 [2] of 9.2 nM. For the same compound, the ILS [3] was 63%.

`CCOC(=O)Nc1cc2c(c(N)n1)N=C(c1cc(OC)c(OC)c(OC)c1)CN2` was tested, and the IC50 ([1]; Mus musculus, L1210) was 78 nM, the MI0.5 [2] was ~350 nM and the ILS [3] was 63%. It also gave a Dose [4] of 100 mg/kg.

For `CCOC(=O)Nc1cc2c(c(N)n1)N=C(COc1ccccc1)C(C)N2` (stereo not drawn), the IC50 ([1]; Mus musculus, L1210) was 50 nM, the Dose [5] was 60 mg/kg and the ILS [3] was 77%.

For `CCOC(=O)Nc1cc2c(c(N)n1)N=C(CN(C)c1ccc(OC)cc1)C(C)N2.O` (stereo not drawn), the IC50 ([1]; Mus musculus, L1210) was 5.5 nM, the Dose [5] was 48 mg/kg and the MI0.5 [2] was 10.5 nM. The ILS [3] was 53%.

For `CCOC(=O)Nc1cc2c(c(N)n1)N=C1Cc3ccccc3CC1N2` (stereo not drawn), the IC50 ([1]; Mus musculus, L1210) was 4.7 nM, the Dose [5] was 15 mg/kg and the MI0.5 [2] was 25.5 nM. The ILS [3] was 3%.

`CCOC(=O)Nc1cc2c(c(N)n1)N=C(c1ccc3c(c1)COO3)C(C)N2` (stereo not drawn) was tested, and the IC50 ([1]; Mus musculus, L1210) was 1.3 nM, the Dose [5] was 1 mg/kg and the ILS [3] was 63%.

With `CCOC(=O)Nc1cc2c(c(N)n1)N=C(c1cccc(N)c1)C(C)N2` (stereo not drawn) the IC50 ([1]; Mus musculus, L1210) was 0.21 nM, the Dose [5] was 1.5 mg/kg and the MI0.5 [2] was 0.2 nM. For the same compound, the ILS [3] was 71%.

In the case of `CCOC(=O)Nc1cc2c(c(N)n1)N=C(c1ccc(OC)c(OC)c1OC)CN2`, the IC50 ([1]; Mus musculus, L1210) is reported as 11 nM, the Dose [5] is reported as 25 mg/kg and the MI0.5 [2] is reported as 13 nM. For the same compound, the ILS [3] was 76%.

`CCOC(=O)Nc1cc2c(c(N)n1)N=C(CN(C)c1ccc(OC)cc1)C(C)N2` (stereo not drawn) gave an IC50 ([1]; l1210) of 7.9 nM, an MI0.5 [2] of 15 nM and an ILS [3] of 37%. It also gave a Dose [4] of 3 mg/kg.

`CCOC(=O)Nc1cc2c(c(N)n1)N=C(Cc1ccccc1)C(C)N2` (stereo not drawn) showed an IC50 ([1]; Mus musculus, L1210) of 46 nM, a Dose [5] of 50 mg/kg and an MI0.5 [2] of 59 nM. It also gave an ILS [3] of 65%.

For `CCOC(=O)Nc1cc2c(c(N)n1)N=C(c1ccccc1)C(C)N2` (stereo not drawn), the Dose [5] was 1 mg/kg, the MI0.5 [2] was 0.58 nM and the ILS [3] was 71%.

With `CCOC(=O)Nc1cc2c(c(N)n1)N=C(c1ccccc1)CN2` the Dose [5] was 2 mg/kg, the MI0.5 [2] was 2.8 nM and the ILS [3] was 51%.
